# Assay outcomes deposited in PubChem by several laboratories.
# This is a sample that favours compounds with a hit; in the whole collection about 4% have one here.
# OX1R antag-1 – blocks the human orexin 1 receptor. O43613. CHO/OX1R cells, Fluo-8 calcium fluorescence, orexin A. inhibition, % at 5 µM. actives 0.43% (n = 330,000). AID 434989;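 active means inhibition above its plate's threshold, mean inhibition of all tested compounds on the plate plus 3 SD, cut at about 37% in these data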;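 further: 0% = orexin A challenge wells and 100% = SB-334867-A antagonist wells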
# TAAR1 antagonist – antagonists of human TAAR1; Q96RJ0; CHO RD-HGA16 TAAR1, Fluo-8 calcium fluorescence, antagonist; inhibition, % at 3 µM; actives 1.5% (n = 360,000);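 active means inhibition above a per-plate cutoff, the mean inhibition of test compounds on that plate plus 3 SD, cut at about 49% in these data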;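 further: 0% = DMSO plus EC80 beta-PEA response and 100% = DMSO alone without agonist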
#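 Assay system: RD-HGA16 CHO cells with stable hTAAR1 and Gα16 / Reagent: EC80 β-phenethylamine stimulus / Doses: 3 µM, single point / Timing: dye loading 75 min at 37 °C, then 30 min room temperature / Measured by: Fluo-8 intracellular calcium dye fluorescence, real-time kinetic reads / Controls: vehicle wells and EC80 agonist wells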
# TAAR1 ag – agonists of human TAAR1; CHO RD-HGA16 TAAR1, Fluo-8 calcium fluorescence; vehicle wells 0%, saturating PEA agonist 100%; activation, % at 3 µM; actives 0.99% (n = 360,000); AID 624467;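 active means activation above the mean activation of all test compounds in the run plus 3 SD, cut at about 38% in these data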
#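 Benchmarks: low control DMSO, high control PEA (EC100); System: CHO RD-HGA16 cells carrying human TAAR1 plus Gα16; Detection: Fluo-8 fluorescence, 5 s baseline then 140 s kinetic read; Schedule: 17-24 h plating, Fluo-8 75 min 37 °C, 30 min RT; Read-out basis: % activation from peak over basal fluorescence ratio, DMSO-to-PEA scaled.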
# CHO parental Ca – counter-screen for OX1R antagonists: effect in parental CHO cells; parental CHO-K1, ATP-induced calcium, Fluo-8 fluorescence; inhibition, % at 5.6 µM; actives 0.63% (n = 330,000); AID 463079;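 active means inhibition above that plate's mean sample inhibition plus 3 SD, cut at about 26% in these data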;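 further: 0% = ATP-challenged DMSO wells and 100% = DMSO wells without ATP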
#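 Assay system – parental CHO cells · Reagent – ATP stimulus · Detection – intracellular calcium via Fluo-8 no-wash fluorescent dye · Evaluation – percent inhibition of ATP-evoked calcium rise, normalized to controls · Controls – ATP wells versus no-ATP DMSO wells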
# OX1R antag-2 – blocks the human orexin 1 receptor; actives 1.8% (n = 330,000); OX1R-expressing cells, FRET antagonist read-out; inhibition, % at 6.6 µM; in the data active means inhibition mostly above about 38%, no sharp cut-off; inactive means mostly below about 40%;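 further: 0% = agonist challenge alone and 100% = reference antagonist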
# NTR1 ag – NTR1 (human) agonism. activation, % at 20 µM. actives 0.17% (n = 330,000). NTR1-U2OS beta-arrestin-GFP spot imaging, agonist mode;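 active means activation at or above 40% of the spot to cytoplasm intensity ratio, with at least 20 cells analyzed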;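 further: 0% = DMSO without peptide and 100% = 100 nM NTR1 peptide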
# Target sequence (P30989 whole entry, looked up): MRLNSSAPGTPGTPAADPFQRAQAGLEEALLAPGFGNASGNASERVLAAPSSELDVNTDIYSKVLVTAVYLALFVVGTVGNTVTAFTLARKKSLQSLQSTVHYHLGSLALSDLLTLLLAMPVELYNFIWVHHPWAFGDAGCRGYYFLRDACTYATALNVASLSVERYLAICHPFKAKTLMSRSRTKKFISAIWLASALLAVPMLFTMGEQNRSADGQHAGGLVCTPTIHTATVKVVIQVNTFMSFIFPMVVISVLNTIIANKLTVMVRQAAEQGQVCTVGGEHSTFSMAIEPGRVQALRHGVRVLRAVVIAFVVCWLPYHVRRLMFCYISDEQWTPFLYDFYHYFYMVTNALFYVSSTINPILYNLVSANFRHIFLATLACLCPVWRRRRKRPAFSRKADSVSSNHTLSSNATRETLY
# * marks the source's active call; other numbers are inactive results; x = not tested or not shown.
SMILES,OX1R antag-1,TAAR1 antagonist,TAAR1 ag,CHO parental Ca,OX1R antag-2,NTR1 ag
COC(=O)C1=C(C)N(Cc2ccc(Cl)cc2)C(=S)NC1c1cccc(F)c1 (stereo not drawn),x,38.3,1.0,x,x,x
CCOC(=O)C1=C(C)NC(C)=C(C(=O)OCC)C1C(=O)OCC(=O)NCCc1ccccc1,-21.8,-0.3,2.3,-13.2,6.9,2.9
C=CC[C@@H](CC(=O)N(CCO)Cc1ccccc1)C(=O)N[C@@H](COC(=O)[C@H](CC=C)CC(=O)OC(C)(C)C)Cc1c[nH]c2ccccc12,-10.2,25.4,8.7,-17.8,7.9,7.4
COc1ccc(OC)c(C(=O)NC(CC(N)=O)c2ccc(N3CCN(c4ccc(F)cc4)CC3)c([N+](=O)[O-])c2)c1 (stereo not drawn),-19.1,7.9,5.1,-11.6,6.8,6.0
Cc1c(O)ccc(/C=N/Nc2nc(-c3cccnc3)nc3ccccc23)c1O,-16.6,74.5*,17.8,-5.1,44.8,17.4
COc1cccc(-c2nc(-c3ccccn3)no2)c1OC,-19.5,1.1,3.2,-9.1,32.2,-6.0
CCOc1ccccc1NC(=O)CCSc1nc2n[nH]c(C)c2c(=N)n1-c1ccccc1Cl,-21.3,40.0,7.5,-25.3,52.8*,6.4
O=C(CSc1ccccc1)Nc1nnc(C2CC2)s1,-4.2,-23.6,8.2,29.8*,21.3,0.1
Cc1c(/C=N\NC(=O)c2ccc([N+](=O)[O-])cc2)cnn1C,-7.2,16.9,-0.1,-4.5,20.2,-1.0
CN1C(=O)/C(=C/c2cccc(Cl)c2)Sc2ccc(C(=O)NCc3cccnc3)cc21,-13.6,51.0*,10.4,-2.6,42.0,1.4
N/C(=N\OC(=O)CCCN1C(=O)c2ccccc2C1=O)c1ccc(Br)cc1,-15.9,13.6,11.0,-5.0,18.8,1.0
O=C(N/N=C/c1ccncc1)c1cccc([N+](=O)[O-])c1,-3.6,-7.9,0.1,-6.3,56.9*,0.4
CC(C)c1ccc(Oc2cccc3c2S(=O)(=O)N([C@H](C)c2ccccc2)C[C@@H](COCc2ccccc2)O3)cc1,x,-10.6,0.2,x,x,x
CCCCc1ncc(CN2CCC(CC3CCCCO3)(C(=O)OCC)CC2)[nH]1 (stereo not drawn),-23.4,11.4,0.1,-17.2,5.2,0.4
COc1cccc(NC2=Nc3cccc4cccc2c34)c1,-19.6,-5.0,7.0,-29.4,72.3*,0.1
COc1ccccc1NC(=O)N1CCN(c2ccc(F)cc2)CC1,-14.9,-15.5,1.6,-15.0,25.8,-0.2
Oc1ccc(N=Nc2ccc3c(c2)OCCO3)c2ncccc12,50.5*,79.1*,36.1,50.8*,19.0,4.1
Cc1sc2nc3ccc(N4CCCCC4)nn3c(=O)c2c1C,-13.7,-26.9,4.3,-23.3,75.6*,3.3
CN(CC1COc2ccccc2O1)C(=O)c1ccc(N(C)C)cc1 (stereo not drawn),-14.1,7.3,4.7,2.4,6.0,1.4
COc1ccc(C(=O)/C=C/C(=O)N(CC(=O)NC2CCCCC2)Cc2ccccc2OC)c(O)c1,x,0.2,8.0,x,x,x
CCOc1cccc(C(=O)Nc2cccc(-c3nnc(-c4ccccc4)o3)c2)c1,-21.1,21.1,9.9,-0.3,6.6,11.7
COc1ccc(CCNC(=O)c2ccc3c(c2)N(Cc2ccc(F)cc2)CCS3)cc1OC,-17.7,59.4*,-1.4,-12.8,32.5,2.1
CCOC(=O)c1cc(-c2ccc(/C=N\n3cnnc3)o2)ccc1Cl,-6.8,-3.6,2.8,-8.2,42.4,2.7
COC(=O)[C@@]1(Cc2ccc(F)cc2)[C@H]2c3cc(C(=O)N4CCCC4)n(CCF)c3C[C@H]2CN1C(=O)c1ccccc1,x,-1.8,6.9,x,x,x
COc1ccccc1-c1cc2nc(NCCc3ccc(S(N)(=O)=O)cc3)ccn2n1,x,55.5*,4.1,x,x,x
SMILES,OX1R antag-1,TAAR1 antagonist,TAAR1 ag,CHO parental Ca,OX1R antag-2,NTR1 ag
C=CCN1C(=O)C(O)(CC(=O)c2ccccc2)c2ccccc21 (stereo not drawn),-22.1,9.8,5.7,-2.2,7.2,0.0
O=C(N/N=C/c1ccccn1)c1cc(-c2ccc(Cl)cc2)nc2ccccc12,-11.2,2.6,0.5,-17.4,5.0,6.4
COc1cc(/C=C2\SC(=N)N(c3ccc4c(c3)OCO4)C2=O)cc(OC)c1O,-8.6,17.9,8.8,-1.4,50.9*,0.0
O=C(Cn1sc2ccccc2c1=O)Nc1ccc(Br)cc1,x,23.8,39.0*,x,x,x
O=C(NCC1CC1)c1cc([N+](=O)[O-])cc([N+](=O)[O-])c1,-4.5,-3.4,11.0,-8.0,54.4*,0.3
COC(=O)C1=C(C)N(Cc2ccc(Br)cc2)C(=S)NC1c1ccc(OC)cc1 (stereo not drawn),x,26.0,-0.6,x,x,x
Cc1cccc(C)c1OCc1nnc(SCC(=O)O)n1-c1c(C)cccc1C,x,-5.5,-0.5,x,x,x
CC(C)C(c1nnnn1Cc1ccco1)N1CCN(c2nc3ccccc3s2)CC1 (stereo not drawn),-8.9,54.6*,16.3,3.4,11.4,2.9
O=c1[nH]c(/C=C\c2ccc(O)cc2)nc(O)c1[N+](=O)[O-],-12.4,-3.3,3.9,6.5,46.9*,0.9
O=C(NNc1ccccc1[N+](=O)[O-])Nc1ccc(F)cc1,-3.8,15.2,41.6*,-14.9,19.0,2.9
Cc1cc(OCc2cc(C(=O)NCCN3CCCCC3CO)no2)cc(C)c1Cl (stereo not drawn),0.6,-11.4,9.9,-5.6,14.0,2.2
C=CCn1c(C)cc(C(=O)CSc2nnc(Cc3ccccc3)o2)c1C,-26.4,5.8,1.8,-13.6,4.8,0.7
COc1ccccc1NC(=O)c1c(Nc2ccccc2F)sc(C(=O)Nc2cccc(Cl)c2)c1N,36.9,19.0,16.1,42.5*,15.5,4.2
C[C@H]1CN([C@@H](C)CO)C(=O)CCCn2nncc2CO[C@H]1CN(C)C(=O)Nc1cccc2ccccc12,x,8.3,2.1,x,x,x
COc1cc(OC)c(C(=O)O/N=C(\N)c2ccc(C)cc2)cc1OC,-22.9,-4.0,-1.7,-14.6,36.2*,1.3
CC(OC(=O)c1ccc([N+](=O)[O-])o1)C(=O)Nc1nc(-c2ccc(F)c(F)c2)cs1 (stereo not drawn),x,58.6*,6.0,x,x,6.3
COC(=O)C(C)(C)c1cccnc1C#N,x,2.6,-0.1,x,x,x
O=C(NNC(=O)c1cnccn1)c1cccc([N+](=O)[O-])c1,4.2,1.4,1.9,-4.2,43.6*,0.9
O=C(Nc1ccc(Br)cc1)Nc1ccccc1F,-5.6,12.3,16.4,5.3,26.4,1.7
Cn1c(=O)c2c(nc(NCc3ccccc3)n2C)n(C)c1=O,-14.9,0.9,13.3,-9.7,11.2,1.0
C=CCn1c(C)cc(C(=O)CSc2nc3ccccc3o2)c1C,40.6*,15.5,1.6,42.6*,35.5,3.2
CNC[C@@H]1OCc2ccccc2-c2c(n(C)c3ccccc23)C(=O)N([C@@H](C)CO)C[C@@H]1C,x,-23.8,6.5,x,x,x
O=C(NCc1ccc(F)cc1)C1CCCN1S(=O)(=O)c1cccc2nsnc12 (stereo not drawn),-17.7,-15.2,7.2,-24.2,54.8*,-0.1
CCCc1nc2ccccc2c(C(=O)OCC(=O)N2CCc3ccccc32)c1CC,-20.0,52.2*,0.4,-16.1,7.8,2.7
